High-throughput results deposited in PubChem BioAssay by Johns Hopkins Ion Channel Center.
TRPC4 block = blocks the mouse TRPC4 cation channel. B-score at 10 µM. HEK293 TRPC4beta/mu-opioid, DAMGO-evoked Fluo4 calcium flux; stronger effect = lower value. AID 2247. actives 0.39% (n = 300,000). Q9QUQ5;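 active = B-score over 3 SD under the library average, no early fluorescence shift, positive overall ratio signal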
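Material: HEK293 cells with stable TRPC4beta plus mu-opioid receptor expression; probe or stimulus: DAMGO in two steps, submaximal then maximal; technique: Fluo4 calcium fluorescence by kinetic imaging, 5 s 1 Hz baseline; measure: integrated fluorescence ratio relative to baseline, converted to per-well B score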
TRPC6 inh = mouse TRPC6 channel inhibition. HEK293-TRPC6, membrane potential dye, ACh-evoked depolarization; stronger effect = lower value. Q61143. actives 1.1% (n = 310,000). B-score at 10 µM;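 active = B-score under library mean minus 3 SD, initial fluorescence not abnormally high, positive integrated signal ratio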;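 note: B-score derived from integrated fluorescence ratio over the kinetic read; more negative B-score means stronger inhibition of depolarization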
Target sequence (Q61143 whole entry, looked up): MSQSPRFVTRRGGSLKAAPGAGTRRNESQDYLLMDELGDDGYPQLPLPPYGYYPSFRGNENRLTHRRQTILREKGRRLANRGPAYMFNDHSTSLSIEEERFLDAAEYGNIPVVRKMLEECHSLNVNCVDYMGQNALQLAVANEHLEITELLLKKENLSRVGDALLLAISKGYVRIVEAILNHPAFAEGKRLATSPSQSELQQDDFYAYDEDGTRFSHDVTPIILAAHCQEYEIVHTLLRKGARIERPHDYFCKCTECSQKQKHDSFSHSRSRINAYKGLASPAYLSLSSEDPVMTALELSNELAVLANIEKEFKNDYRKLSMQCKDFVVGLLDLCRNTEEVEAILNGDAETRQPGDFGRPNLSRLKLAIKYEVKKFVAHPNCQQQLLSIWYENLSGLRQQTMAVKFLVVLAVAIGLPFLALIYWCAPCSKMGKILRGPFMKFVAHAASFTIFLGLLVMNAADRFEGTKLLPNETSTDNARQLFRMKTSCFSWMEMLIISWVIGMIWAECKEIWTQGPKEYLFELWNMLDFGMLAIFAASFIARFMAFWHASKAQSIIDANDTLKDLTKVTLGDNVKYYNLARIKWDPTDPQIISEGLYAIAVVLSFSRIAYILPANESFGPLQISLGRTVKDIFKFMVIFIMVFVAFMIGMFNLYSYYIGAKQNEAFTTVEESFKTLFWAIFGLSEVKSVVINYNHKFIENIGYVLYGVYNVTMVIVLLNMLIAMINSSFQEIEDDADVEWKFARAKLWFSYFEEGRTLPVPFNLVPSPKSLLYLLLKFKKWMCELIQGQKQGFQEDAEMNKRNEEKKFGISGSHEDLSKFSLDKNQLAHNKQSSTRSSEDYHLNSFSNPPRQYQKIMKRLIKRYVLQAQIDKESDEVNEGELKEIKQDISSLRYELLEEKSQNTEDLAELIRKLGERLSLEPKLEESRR
TRPC6 activator = activates the mouse TRPC6 cation channel | HEK293-TRPC6 membrane potential dye fluorescence; stronger effect = higher value | B-score at 10 µM | actives 0.13% (n = 310,000);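 active = B-score of the integrated fluorescence ratio above library mean plus 3 SD, and starting fluorescence ratio within library mean plus 5 SD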;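 note: higher score means more depolarization so channel activation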
TRPC4 PAM = allosterically enhances the mouse TRPC4 cation channel. Q9QUQ5. HEK293 TRPC4beta/mu-opioid, DAMGO EC20, Fluo-4 Ca2+ flux; stronger effect = higher value. B-score at 10 µM. actives 0.42% (n = 310,000);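 active = B-score of calcium response area above 5 SD of library B-scores, with initial fluorescence ratio within 5 SD of library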;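 note: B-score of integrated fluorescence ratio over time as area under calcium response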
TRPC4 act = opens the mouse TRPC4 cation channel; Q9QUQ5; HEK293 TRPC4beta/mu-opioid, Fluo4 calcium fluorescence; stronger effect = higher value; B-score at 10 µM; actives 0.49% (n = 310,000); AID 2237;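 active = B-score above 5 SD of library B-scores, and initial fluorescence ratio not above library mean plus 5 SD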;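 note: positive B-score marks a calcium rise read as TRPC4 activation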
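Assay system: HEK293 cells stably co-expressing mouse TRPC4beta and mu-opioid receptor / Timing: Fluo4 dye loading 45 min at room temperature, 110 s recording / Signal: Fluo4 calcium-sensitive dye fluorescence, kinetic, 1 Hz baseline / Read-out: integrated baseline-normalised fluorescence ratio, converted to per-well B score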
An asterisk follows results filed as active; i = inactive. The list is not random: actives were taken first. Their share in the collection is about 2.3%.

SMILES | TRPC4 block | TRPC6 inh | TRPC6 activator | TRPC4 PAM | TRPC4 act
CCN(CC)C(=O)C1CCCN(Cc2cccc(Oc3ccccc3)c2)C1 (stereo unspecified) | -7* | i | i | i | i
CC(C)OC(=O)c1ccc2nc3ccccc3nc2c1 | i | i | i | i | i
CC[n+]1c(C=C2C=C(C)OC(C)=C2)sc2ccccc21 | -8* | i | i | i | i
CC1OC(O[C@H]2CC[C@]3(C)C4C=C[C@]56OC[C@@]7(CC[C@@H](C)[C@H](C)C75)[C@H](O)C[C@@]6(C)[C@]4(C)CC[C@H]3C2(C)C)C(OC2OC(CO)C(O)C(O)C2OC2OCC(O)C(O)C2O)C(O)C1O (stereo partly specified) | i | i | 13* | 11* | 356*
CCN1C(=O)c2ccccc2S(=O)(=O)c2ccc(C(=O)NCCOC)cc21 | i | i | i | i | i
c1ccc(NC2=Nc3cccc4cccc2c34)cc1 | i | i | i | i | i
O=C(CN1CCCCCC1)N1c2ccccc2Sc2ccccc21 | -7* | i | i | i | i
CSCCCNC(=O)c1ccc(OC2CCN(CCc3ccccc3)CC2)cc1 | i | i | i | i | 58*
COc1ccc(C(=O)NC2CCN(CC(=O)NC3CCCCC3)CC2)cc1 | -6* | i | i | i | i
NC1=NC[C@H](CC2CCCCC2)N1CCc1cc(C(F)(F)F)cc(C(F)(F)F)c1 | i | i | i | i | 67*
CCc1ccc2nc3nc(C)cc(C)c3c(N)c2c1 | -6* | i | i | i | i
COc1ccc(F)cc1CSc1nnnn1-c1ccc(O)cc1 | -5* | i | i | i | i
CNC(=S)N/N=C(\C)c1ccccc1 | i | i | i | i | i
N/C(=N\OC(=O)c1ccc(Cl)cc1)c1[nH]ncc1Br | i | i | i | i | i
Cc1ccc(OCC(=O)NNC(=S)NC(=O)c2cccs2)c(C)c1 | i | i | i | i | 66*
N#C/C(=C\c1cccc([N+](=O)[O-])c1)C(=O)NCC1CCCO1 (stereo unspecified) | i | i | i | 12* | i
Cc1ccc(SCCCCN2C(=O)NC(C)(C)C2=O)cc1 | i | i | i | i | i
CC1CCN(CCCNC(=O)c2nn(C)c3c2CS(=O)(=O)c2ccccc2-3)CC1 | i | i | i | i | i
N=C(N)SCc1cn(-c2ccccc2)nc1-c1ccc(Br)cc1 | i | i | i | i | 71*
c1ccc2c(N3CCCCC3)nc(N3CCOCC3)nc2c1 | -9* | i | i | i | i
O=C(O)Cc1cn(-c2ccccc2)nc1-c1ccccc1 | i | i | i | i | i
CCCN1CCC(NC(=O)Nc2ccc([N+](=O)[O-])cc2)CC1 | i | i | i | i | i
CCC(=O)Nc1cc(Cl)ccc1C(=O)O | i | i | i | i | i
COc1cccc(CNC(=O)C2CCN(c3cnccn3)CC2)c1 | i | i | i | i | i
CCc1ccccc1OCCCCCNCCO | i | i | i | 11* | i
SMILES | TRPC4 block | TRPC6 inh | TRPC6 activator | TRPC4 PAM | TRPC4 act
Clc1cc(Br)ccc1OCCn1ccnc1 | -6* | i | i | i | 84*
CN(C)c1ccc(NC(=O)CN2CCN(S(=O)(=O)c3cc(Cl)ccc3Cl)CC2)cc1 | i | i | i | i | i
CN(C)c1ccc(/C=C/C(=O)c2cccc(Br)c2)cc1 | i | i | i | 18* | 99*
CCNC(=S)N/N=C/c1cccc(OCc2c(F)cccc2Cl)c1 | i | i | i | i | i
O=C(NC1CCN(Cc2ccc(Cl)c(Cl)c2)CC1)c1ccccc1 | i | i | i | i | i
CN(C)C(=O)c1ccc(Nc2nnc(-c3ccc(O)cc3)c3ccccc23)cc1 | i | i | i | i | 60*
Cc1cc(C(=O)N(C)CC(=O)Nc2cccc(F)c2)no1 | i | i | i | i | i
O=C(Nc1ccccc1)Oc1ccc[nH]c1=O | i | i | i | i | i
CCOc1ccc(CCNC(=O)Cn2nc(C)c3c(C)n(-c4ccccc4)nc3c2=O)cc1OCC | i | i | i | i | i
COc1cccc(CN(C)C(=O)CNC(=O)c2ccc(-c3ccccc3)cc2)c1OC | i | i | i | i | i
CCn1c(N2CCN(C(=S)NCCc3ccccc3)CC2)nc2ccccc21 | i | i | i | i | 87*
CCc1ccc2nc3n[nH]c(N)c3cc2c1 | i | i | i | i | 68*
CCN1/C(=C/C=C/c2sc3ccccc3[n+]2CC)Sc2ccccc21 | i | i | i | i | 49*
CCC(Sc1nc(N)cc(N)n1)C(=O)O (stereo unspecified) | i | i | i | i | i
CC(C)OCCCNC(=O)C1CCC(CNS(=O)(=O)c2cccc3nsnc23)CC1 (stereo unspecified) | i | i | i | i | i
CC(=O)Nc1ccc(C2(c3ccc(NC(C)=O)cc3)C(=O)Nc3ccccc32)cc1 | -7* | i | i | i | 58*
CCN(CC)S(=O)(=O)c1ccc2[nH]c(=O)cc(C(=O)NCC3CCCO3)c2c1 (stereo unspecified) | i | i | i | i | i
CCOC(=O)CCSc1nnc(-c2cccnc2)n1-c1ccccc1OC | -8* | i | i | i | i
O=C1CC(O)(C(F)(F)F)Oc2c1ccc1ccccc21 (stereo unspecified) | i | i | i | i | 142*
O=C(CC1=NCCNC(c2ccccc2)C1)c1ccccc1O (stereo unspecified) | i | i | i | 10* | i
Cc1cc2oc(C(=O)N(Cc3ccco3)C3CCS(=O)(=O)C3)cc(=O)c2cc1Cl (stereo unspecified) | i | i | i | 82* | i
Cc1ccc(-c2cnc(SCCNC(=O)c3ccco3)[nH]2)cc1 | i | i | i | i | i
NCCc1nc(-c2ccccc2)cs1 | i | i | i | i | 116*
CC1(c2ccc(OC(F)F)cc2)NC(=O)N(CC(=O)c2ccc3c(c2)OCO3)C1=O (stereo unspecified) | i | i | i | i | 62*
CC1CCCN(CCCNC(=O)c2ccc3c(c2)N(Cc2ccccc2F)C(=O)c2ccccc2S3(=O)=O)C1 (stereo unspecified) | i | i | i | i | 114*
CCCc1nc2oc3c(NCCN(C)C)ncnc3c2c2c1CCCC2 | -6* | i | i | i | i
COC(=O)c1ccc(C(=S)NCC2(N(C)C)CCCCC2)cc1 | i | i | i | i | 101*
CC(=O)c1ccc(N2CCN(C(=O)C3CCN(S(=O)(=O)c4cccs4)CC3)CC2)cc1 | i | i | i | i | i
